Experiments:
Assay type in all cases: functional
Set-up in all cases: scale not given: the % may be the effect or the level left
[1] = test system: Rattus norvegicus; assay: Antiinflammatory activity in Wistar albino rat assessed as reduction in carrageenan-induced paw edema at 50 mg/kg, po administered 30 mins prior to carrageenan challenge measured after 1 hr by plethysmometer
Procedure, shortened: (§1)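 Rats housed under standard light and temperature with free food and water; food withdrawn 12 h before and during testing; six rats per group, control given tween 80. Oral dosing 30 min before subplantar injection of 0.1 mL 1% w/v carrageenan in normal saline into left hind paw. Paw volume read by plethysmometer at baseline and 1, 2, 3, 4 h; %AI = (Vc−Vt)/Vc×100.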

[2] = test system: Rattus norvegicus; assay: Antiinflammatory activity in Wistar albino rat assessed as reduction in carrageenan-induced paw edema at 50 mg/kg, po administered 30 mins prior to carrageenan challenge measured after 2 hrs by plethysmometer; procedure, shortened: as §1
[3] = test system: Rattus norvegicus; assay: Antiinflammatory activity in Wistar albino rat assessed as reduction in carrageenan-induced paw edema at 50 mg/kg, po administered 30 mins prior to carrageenan challenge measured after 4 hrs by plethysmometer; procedure, shortened: as §1
[4] = test system: Rattus norvegicus; assay: Antiinflammatory activity in Wistar albino rat assessed as reduction in carrageenan-induced paw edema at 50 mg/kg, po administered 30 mins prior to carrageenan challenge measured after 3 hrs by plethysmometer; procedure, shortened: as §1
[5] = test system: Rattus norvegicus; assay: Antiinflammatory activity in Wistar albino rat assessed as reduction in carrageenan-induced paw edema at 10 mg/kg, po administered 30 mins prior to carrageenan challenge measured after 4 hrs by plethysmometer; procedure, shortened: as §1
[6] = test system: Rattus norvegicus; assay: Antiinflammatory activity in Wistar albino rat assessed as reduction in carrageenan-induced paw edema at 10 mg/kg, po administered 30 mins prior to carrageenan challenge measured after 3 hrs by plethysmometer; procedure, shortened: as §1
[7] = test system: Rattus norvegicus; assay: Antiinflammatory activity in Wistar albino rat assessed as reduction in carrageenan-induced paw edema at 10 mg/kg, po administered 30 mins prior to carrageenan challenge measured after 2 hrs by plethysmometer; procedure, shortened: as §1
[8] = test system: Rattus norvegicus; assay: Antiinflammatory activity in Wistar albino rat assessed as reduction in carrageenan-induced paw edema at 10 mg/kg, po administered 30 mins prior to carrageenan challenge measured after 1 hr by plethysmometer; procedure, shortened: as §1

Structure (SMILES) | Activity [1] | Activity [2] | Activity [3] | Activity [4] | Activity [5] | Activity [6] | Activity [7] | Activity [8]
Cc1cc(C)nc(-n2nc(C(F)(F)F)cc2C(F)(F)F)n1 | 34% | 46% | 44% | 57% |  |  |  | 
Cc1cc(C)nc(-n2nc(C(F)(F)F)cc2-c2ccccc2)n1 | 33% | 43% | 51% | 62% |  |  |  | 
Cc1cc(C)nc(-n2nc(-c3ccc(Cl)cc3)cc2C(F)(F)F)n1 | 35% | 54% | 53% | 58% |  |  |  | 
Cc1cc(C)nc(-n2nc(-c3ccc(F)cc3)cc2C(F)(F)F)n1 | 26% | 38% | 49% | 55% |  |  |  | 
Cc1cc(C)nc(-n2nc(-c3ccccc3)cc2C(F)(F)F)n1 | 4.3% | 20% | 56% | 59% |  |  |  | 
Cc1cc(C)nc(-n2nc(-c3cccs3)cc2C(F)(F)F)n1 | 8.6% | 18% | 37% | 47% |  |  |  | 
COc1ccc(-c2cc(C(F)(F)F)nn2-c2nc(C)cc(C)n2)cc1 | 56% | 59% | 61% | 72% |  |  |  | 
Cc1cc(C)nc(N2N=C(C(F)(F)F)C[C@@]2(O)C(F)(F)F)n1 | 42% | 44% | 23% | 49% |  |  |  | 
Cc1cc(C)nc(N2N=C(c3ccccc3)C[C@@]2(O)C(F)(F)F)n1 | 44% | 47% | 45% | 50% |  |  |  | 
Cc1ccc(C2=NN(c3nc(C)cc(C)n3)[C@](O)(C(F)(F)F)C2)cc1 | 32% | 35% | 50% | 54% |  |  |  | 
Cc1cc(C)nc(N2N=C(c3ccc(F)cc3)C[C@@]2(O)C(F)(F)F)n1 | 49% | 51% | 38% | 54% |  |  |  | 
Cc1cc(C)nc(N2N=C(c3ccc(Cl)cc3)C[C@@]2(O)C(F)(F)F)n1 | 5.7% | 50% | 45% | 59% |  |  |  | 
Cc1ccc(-c2cc(C(F)(F)F)nn2-c2nc(C)cc(C)n2)cc1 | 48% | 55% | 53% | 69% |  |  |  | 
Cc1cc(C)nc(-n2nc(C(F)(F)F)cc2-c2ccc(F)cc2)n1 | 29% | 59% | 58% | 67% |  |  |  | 
Cc1cc(C)nc(-n2nc(C(F)(F)F)cc2-c2ccc(Cl)cc2)n1 | 55% | 64% | 63% | 76% |  |  |  | 
COc1ccc2c(c1)c(CC(=O)O)c(C)n2C(=O)c1ccc(Cl)cc1 [INDOMETHACIN] |  |  |  |  | 74% | 78% | 75% | 69%
